Assay results published in ChEMBL document CHEMBL4152271, “Polypharmacological profile of 1,2-dihydro-2-oxo-pyridine-3-carboxamides in the endocannabinoid system” (Eur J Med Chem, 2018).

Assays:
Cannabinoid receptor 2 [1] = target: T1, Cannabinoid receptor 2 (Homo sapiens, UniProt P34972); test: Agonist activity at human CB2 receptor expressed in CHO cell membranes after 90 mins by [35S]GTPgammaS binding assay; assay type: functional
Procedure, shortened: (§1)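 Membranes (5 µg) of hCB2-expressing cells in 50 mM Tris-HCl, 3 mM MgCl₂, 0.2 mM EDTA, 100 mM NaCl, 0.5% fatty acid-free BSA, pH 7.4, with 10 µM GDP and 0.1 nM [³⁵S]GTPγS. Kept on ice, started by vehicle or compound, 90 min at 30 °C. Nonspecific binding with 10 µM GTPγS. Filtered on GF/B, radioactivity counted. At least three experiments in triplicate, mean ± SD.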

Cannabinoid receptor 2 [2] = target: T1, Cannabinoid receptor 2; test: Agonist activity at human CB2 receptor expressed in CHO cell membranes after 90 mins by [35S]GTPgammaS binding assay relative to control; assay type: functional; procedure, shortened: as §1
Homo sapiens = species: Homo sapiens; test: Selectivity ratio of Ki for human CB1 receptor to Ki for human CB2 receptor
Procedure, shortened: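 Membranes expressing hCB1 or hCB2 (stably transfected CHO) in 50 mM Tris-HCl, 2.5 mM EDTA, 5 mM MgCl₂, 0.5% fatty acid-free BSA, pH 7.4. Incubated with compound and 0.5 nM [³H]CP55,940 for 90 min at 30 °C. Nonspecific binding with 10 µM […]. GF/B filtration, radioactivity counted, Ki derived. Mean ± SD, at least 3 experiments in triplicate.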

[3] = target: T2, Fatty-acid amide hydrolase 1 (Homo sapiens, UniProt O00519); test: Inhibition of FAAH in human U937 cells using AEA containing [ethanolamine-1-3H]AEA as substrate preincubated for 30 mins followed by substrate addition and measured after 15 mins by liquid scintillation spectroscopic method; assay type: cell-based
T2 sequence (O00519 whole entry): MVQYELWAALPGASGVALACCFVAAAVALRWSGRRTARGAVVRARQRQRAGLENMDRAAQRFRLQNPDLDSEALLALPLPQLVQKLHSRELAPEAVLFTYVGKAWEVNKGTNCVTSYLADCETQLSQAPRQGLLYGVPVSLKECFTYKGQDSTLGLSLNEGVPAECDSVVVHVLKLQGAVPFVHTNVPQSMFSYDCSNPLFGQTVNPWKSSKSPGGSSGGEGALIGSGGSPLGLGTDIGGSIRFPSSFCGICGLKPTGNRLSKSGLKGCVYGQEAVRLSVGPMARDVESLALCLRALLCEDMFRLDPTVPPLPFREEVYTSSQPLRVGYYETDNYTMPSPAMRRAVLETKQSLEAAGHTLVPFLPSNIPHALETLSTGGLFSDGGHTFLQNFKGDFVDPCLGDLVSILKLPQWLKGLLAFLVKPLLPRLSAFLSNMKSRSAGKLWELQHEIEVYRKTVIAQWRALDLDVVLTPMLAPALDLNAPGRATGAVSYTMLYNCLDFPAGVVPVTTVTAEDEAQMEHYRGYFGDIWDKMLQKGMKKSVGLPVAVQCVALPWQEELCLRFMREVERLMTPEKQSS
Procedure, shortened: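 U937 cell homogenate (100 µg) in 10 mM Tris-HCl, 1 mM EDTA, pH 8, 0.1% fatty acid-free BSA. Compound at 10 µM screening concentration, 30 min at 37 °C. FAAH: 100 nM AEA with 1 nM [³H]AEA tracer. MAGL: 1 µM 2-OG with 1 nM tritiated tracer. Both 15 min at 37 °C, stopped with CHCl₃:MeOH (1:1), aqueous phase counted.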

T1 sequence (P34972 whole entry): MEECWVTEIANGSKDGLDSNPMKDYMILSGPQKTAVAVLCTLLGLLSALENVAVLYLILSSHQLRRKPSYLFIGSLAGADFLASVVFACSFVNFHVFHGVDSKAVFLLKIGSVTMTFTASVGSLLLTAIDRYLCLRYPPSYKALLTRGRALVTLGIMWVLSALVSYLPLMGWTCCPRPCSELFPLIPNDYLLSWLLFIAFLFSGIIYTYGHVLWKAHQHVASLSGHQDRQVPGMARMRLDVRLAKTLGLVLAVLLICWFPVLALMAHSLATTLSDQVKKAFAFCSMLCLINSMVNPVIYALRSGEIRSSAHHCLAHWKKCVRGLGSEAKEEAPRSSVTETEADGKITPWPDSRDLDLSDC

| Structure (SMILES) | EC50 (Cannabinoid receptor 2 [1]) [µM] | Emax (Cannabinoid receptor 2 [2]) [%] | Ratio Ki (Homo sapiens) | IC50 [3] [µM] |
| --- | --- | --- | --- | --- |
| Cc1c(Br)cnc(OCc2ccc(F)cc2)c1C(=O)NC1CCCCCC1 | 0.687 | 125 | 0.18 | > 10 |
| Cc1c(Br)cn(Cc2ccc(F)cc2)c(=O)c1C(=O)NC1CCCCCC1 | 0.0011 | 134 | 0.65 | 2.3 |
| COc1ccc(-c2cn(Cc3ccc(F)cc3)c(=O)c(C(=O)NC3CCCCCC3)c2C)cc1 |  | 99 | 2 to 54 | 1.3 |
